# The M2OR odorant receptor database
# Where a chain is given by its changes, count along the chain named.
# Assays:
# Settings in all cases: stereoisomer not certain
# OR2W1 (Homo sapiens) = biological target: T1, OR2W1 (Homo sapiens) (UniProt Q9Y3N9)
# T1 sequence (whole entry): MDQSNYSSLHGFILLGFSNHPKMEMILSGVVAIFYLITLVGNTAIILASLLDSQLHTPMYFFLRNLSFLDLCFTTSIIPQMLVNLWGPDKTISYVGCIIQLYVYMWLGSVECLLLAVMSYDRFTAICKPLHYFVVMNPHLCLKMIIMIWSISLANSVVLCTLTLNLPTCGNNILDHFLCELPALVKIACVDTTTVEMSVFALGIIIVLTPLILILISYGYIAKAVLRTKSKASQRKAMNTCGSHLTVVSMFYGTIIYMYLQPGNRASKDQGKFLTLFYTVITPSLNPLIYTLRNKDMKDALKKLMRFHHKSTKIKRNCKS
# Procedure, shortened: (§1)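 Each entry records the cell line, G-protein, co-transfected protein and tags used. Methods varied with the source, often transient luciferase assays in mammalian cell lines. A receptor–molecule pair is called responsive (active) if the original authors judged its signal statistically different from baseline and non-responsive (inactive) otherwise.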
# OR2T7 (Homo sapiens) = biological target: T2, OR2T7 (Homo sapiens) (UniProt P0C7T2)
# T2 sequence (whole entry): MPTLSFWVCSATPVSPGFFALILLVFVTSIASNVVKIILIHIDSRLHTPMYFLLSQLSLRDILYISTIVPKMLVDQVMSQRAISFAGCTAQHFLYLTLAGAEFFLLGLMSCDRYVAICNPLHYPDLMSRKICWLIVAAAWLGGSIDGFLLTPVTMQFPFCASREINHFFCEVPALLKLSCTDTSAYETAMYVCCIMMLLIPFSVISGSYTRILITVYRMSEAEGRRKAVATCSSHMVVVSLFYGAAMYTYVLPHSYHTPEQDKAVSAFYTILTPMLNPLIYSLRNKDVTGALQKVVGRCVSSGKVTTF
# Procedure, shortened: as §1
# OR2T8 (Homo sapiens) = biological target: T3, OR2T8 (Homo sapiens) (UniProt A6NH00)
# T3 sequence (whole entry): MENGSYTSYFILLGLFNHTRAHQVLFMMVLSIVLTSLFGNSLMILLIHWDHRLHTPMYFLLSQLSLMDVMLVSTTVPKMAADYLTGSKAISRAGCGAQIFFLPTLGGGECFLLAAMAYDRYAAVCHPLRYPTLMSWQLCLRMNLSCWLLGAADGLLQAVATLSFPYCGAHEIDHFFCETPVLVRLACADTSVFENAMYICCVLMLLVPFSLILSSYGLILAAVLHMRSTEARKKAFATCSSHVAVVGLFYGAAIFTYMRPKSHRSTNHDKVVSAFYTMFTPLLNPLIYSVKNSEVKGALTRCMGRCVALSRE
# Procedure, shortened: as §1
# OR2V1 (Homo sapiens) = biological target: T4, OR2V1 (Homo sapiens) (UniProt Q8NHB1)
# T4 sequence (whole entry): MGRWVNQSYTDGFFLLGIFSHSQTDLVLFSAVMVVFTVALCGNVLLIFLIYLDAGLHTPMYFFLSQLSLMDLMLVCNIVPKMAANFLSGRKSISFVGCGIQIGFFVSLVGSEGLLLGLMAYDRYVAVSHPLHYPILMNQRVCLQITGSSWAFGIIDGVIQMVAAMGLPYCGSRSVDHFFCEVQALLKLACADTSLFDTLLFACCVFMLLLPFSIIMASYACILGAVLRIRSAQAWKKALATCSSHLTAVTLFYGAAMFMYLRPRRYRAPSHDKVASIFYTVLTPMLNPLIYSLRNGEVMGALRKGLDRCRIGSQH
# Procedure, shortened: as §1
# OR2V2 (Homo sapiens) = biological target: T5, OR2V2 (Homo sapiens) (UniProt Q96R30)
# T5 sequence (whole entry): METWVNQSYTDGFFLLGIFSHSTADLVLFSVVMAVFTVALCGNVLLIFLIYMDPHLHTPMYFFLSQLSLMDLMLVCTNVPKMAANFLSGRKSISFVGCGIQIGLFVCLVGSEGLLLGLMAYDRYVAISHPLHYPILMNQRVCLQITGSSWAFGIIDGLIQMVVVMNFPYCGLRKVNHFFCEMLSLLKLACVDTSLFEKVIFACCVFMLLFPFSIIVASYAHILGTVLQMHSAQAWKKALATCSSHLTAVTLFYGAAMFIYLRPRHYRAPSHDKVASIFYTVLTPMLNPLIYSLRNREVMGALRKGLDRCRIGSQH
# Procedure, shortened: as §1
# OR2T6 C23G = tested on: T6, OR2T6 C23G
# T6 sequence (whole entry): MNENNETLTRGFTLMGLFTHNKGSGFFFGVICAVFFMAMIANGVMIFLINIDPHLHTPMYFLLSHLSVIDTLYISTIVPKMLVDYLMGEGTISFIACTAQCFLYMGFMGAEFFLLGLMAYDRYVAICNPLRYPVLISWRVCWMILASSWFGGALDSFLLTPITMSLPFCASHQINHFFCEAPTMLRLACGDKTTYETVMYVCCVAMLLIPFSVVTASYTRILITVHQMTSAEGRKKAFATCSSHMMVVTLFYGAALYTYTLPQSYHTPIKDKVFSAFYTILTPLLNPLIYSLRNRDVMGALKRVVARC
# Procedure, shortened: as §1
# OR2T7 = tested on: T7, OR2T7
# T7 sequence (whole entry): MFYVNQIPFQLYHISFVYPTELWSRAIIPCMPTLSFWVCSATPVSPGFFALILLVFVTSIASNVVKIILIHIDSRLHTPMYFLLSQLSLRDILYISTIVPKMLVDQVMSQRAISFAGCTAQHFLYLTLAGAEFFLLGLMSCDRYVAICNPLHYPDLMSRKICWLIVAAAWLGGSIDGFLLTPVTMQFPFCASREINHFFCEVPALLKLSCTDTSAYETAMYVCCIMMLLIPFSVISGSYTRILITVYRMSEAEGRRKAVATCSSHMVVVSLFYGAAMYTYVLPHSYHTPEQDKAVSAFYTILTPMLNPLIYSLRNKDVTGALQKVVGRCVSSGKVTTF
# Procedure, shortened: as §1
# OR2W1 G96V = tested on: T8, OR2W1 G96V
# T8 sequence (whole entry): T1 sequence (whole entry) with G96V
# Procedure, shortened: as §1
# OR2W1 [1] = tested on: T9, OR2W1
# T9 sequence (whole entry): T1 sequence (whole entry) with D296N
# Procedure, shortened: as §1
# OR2W1 [2] = tested on: T10, OR2W1; remark: listed apart in the source
# T10 sequence (whole entry): T1 sequence (whole entry) with M81V
# Procedure, shortened: as §1
structure (smiles),measurement,setting,value
COC1=C(C)OC(C)C1=O (centres undefined),odorant receptor agonist call,OR2W1 (Homo sapiens),inactive
CC(=O)C=CC1=C(C)CCCC1(C)C,odorant receptor agonist call,OR2W1 (Homo sapiens),inactive
CCCCCC(S)C(C)CO (centres undefined),odorant receptor agonist call,OR2T7 (Homo sapiens),inactive
same,odorant receptor agonist call,OR2T8 (Homo sapiens),inactive
same,odorant receptor agonist call,OR2V1 (Homo sapiens),inactive
same,odorant receptor agonist call,OR2V2 (Homo sapiens),inactive
same,odorant receptor agonist call,OR2W1 (Homo sapiens),inactive
CC1=NC(C)C(C)S1 (centres undefined),odorant receptor agonist call,OR2T6 C23G,inactive
same,odorant receptor agonist call,OR2T7,inactive
same,odorant receptor agonist call,OR2T8 (Homo sapiens),inactive
same,odorant receptor agonist call,OR2V1 (Homo sapiens),inactive
same,odorant receptor agonist call,OR2V2 (Homo sapiens),inactive
same,odorant receptor agonist call,OR2W1 (Homo sapiens),inactive
same,odorant receptor agonist call,OR2W1 G96V,inactive
CCCC=CC=O,odorant receptor agonist call,OR2W1 (Homo sapiens),inactive
CCOC(=O)CCC(C)C,odorant receptor agonist call,OR2W1 (Homo sapiens),active
CCC(S)C(C)CO (centres undefined),odorant receptor agonist call,OR2T7 (Homo sapiens),inactive
same,odorant receptor agonist call,OR2T8 (Homo sapiens),inactive
same,odorant receptor agonist call,OR2V1 (Homo sapiens),inactive
same,odorant receptor agonist call,OR2V2 (Homo sapiens),inactive
same,odorant receptor agonist call,OR2W1 (Homo sapiens),inactive
C=CCSC,odorant receptor agonist call,OR2W1 (Homo sapiens),inactive
CCCCCCCC1CCCC(=O)O1 (centres undefined),odorant receptor agonist call,OR2W1 (Homo sapiens),inactive
O=C1Cc2ccccc2O1,odorant receptor agonist call,OR2W1 (Homo sapiens),inactive
CCCCC1CCC(=O)O1 (centres undefined),odorant receptor agonist call,OR2W1 (Homo sapiens),active
same,odorant receptor agonist call,OR2W1 [1],active
same,odorant receptor agonist call,OR2W1 [2],active
CCCCOC=O,odorant receptor agonist call,OR2W1 (Homo sapiens),active
SCc1cccs1,odorant receptor agonist call,OR2W1 (Homo sapiens),active
same,odorant receptor agonist call,OR2W1 [1],active
same,odorant receptor agonist call,OR2W1 [2],active
COc1cccc(OC)c1O,odorant receptor agonist call,OR2W1 (Homo sapiens),inactive
CCCCCCCCC=CC=O,odorant receptor agonist call,OR2W1 (Homo sapiens),inactive
CCCCC(=O)CC(C)=O,odorant receptor agonist call,OR2W1 (Homo sapiens),active
CC(C)CCO,odorant receptor agonist call,OR2W1 (Homo sapiens),inactive
CC(C)c1ccc(C=O)cc1,odorant receptor agonist call,OR2W1 (Homo sapiens),active
same,odorant receptor agonist call,OR2W1 [1],active
same,odorant receptor agonist call,OR2W1 [2],active
CC(=O)CC(C)(C)S,odorant receptor agonist call,OR2W1 (Homo sapiens),inactive
CCC(C)c1nccnc1OC (centres undefined),odorant receptor agonist call,OR2W1 (Homo sapiens),inactive
C=CC(=C)CCC=C(C)C,odorant receptor agonist call,OR2W1 (Homo sapiens),active
same,odorant receptor agonist call,OR2W1 [1],active
same,odorant receptor agonist call,OR2W1 [2],active
CCCCCC1CCCC(=O)O1 (centres undefined),odorant receptor agonist call,OR2W1 (Homo sapiens),inactive
CC=CC(=O)C1=C(C)C=CCC1(C)C,odorant receptor agonist call,OR2W1 (Homo sapiens),inactive
CC(C)CCCCCCCCCCC=O,odorant receptor agonist call,OR2W1 (Homo sapiens),inactive
CCC(=O)C(C)=O,odorant receptor agonist call,OR2W1 (Homo sapiens),inactive
CC(=O)C(C)O (centres undefined),odorant receptor agonist call,OR2W1 (Homo sapiens),inactive
CC(=O)OCc1ccccc1,odorant receptor agonist call,OR2W1 (Homo sapiens),active
CCO,odorant receptor agonist call,OR2W1 (Homo sapiens),inactive
CCCCCCO,odorant receptor agonist call,OR2W1 (Homo sapiens),active
same,odorant receptor agonist call,OR2W1 [1],active
same,odorant receptor agonist call,OR2W1 [2],inactive
CC=CC(=O)C1=C(C)CCCC1(C)C,odorant receptor agonist call,OR2W1 (Homo sapiens),inactive
CCCCCCC=CC=O,odorant receptor agonist call,OR2W1 (Homo sapiens),active
same,odorant receptor agonist call,OR2W1 [1],active
same,odorant receptor agonist call,OR2W1 [2],active
CC(=O)C1=NCCS1,odorant receptor agonist call,OR2W1 (Homo sapiens),inactive
C=Cc1ccc(O)c(OC)c1,odorant receptor agonist call,OR2W1 (Homo sapiens),inactive
CCCC1CCCC(=O)O1 (centres undefined),odorant receptor agonist call,OR2W1 (Homo sapiens),active
same,odorant receptor agonist call,OR2W1 [1],active
same,odorant receptor agonist call,OR2W1 [2],inactive
CC(=O)Oc1ccccc1,odorant receptor agonist call,OR2W1 (Homo sapiens),inactive
C=CC(=O)CC=CCC,odorant receptor agonist call,OR2W1 (Homo sapiens),inactive
CCCCC(C)=O,odorant receptor agonist call,OR2W1 (Homo sapiens),active
C=CC(O)CCCCC (centres undefined),odorant receptor agonist call,OR2W1 (Homo sapiens),active
same,odorant receptor agonist call,OR2W1 [1],active
same,odorant receptor agonist call,OR2W1 [2],active
SCCc1ccccc1,odorant receptor agonist call,OR2W1 (Homo sapiens),active
same,odorant receptor agonist call,OR2W1 [1],active
same,odorant receptor agonist call,OR2W1 [2],active
CCCCCC1=C(C)CCC1=O,odorant receptor agonist call,OR2W1 (Homo sapiens),active
CCCC(=O)C(C)=O,odorant receptor agonist call,OR2W1 (Homo sapiens),active
COc1cc(C(=O)O)ccc1O,odorant receptor agonist call,OR2W1 (Homo sapiens),inactive
CCCCCC1CCC(=O)O1 (centres undefined),odorant receptor agonist call,OR2W1 (Homo sapiens),active
same,odorant receptor agonist call,OR2W1 [1],active
same,odorant receptor agonist call,OR2W1 [2],active
CCCSSCCC,odorant receptor agonist call,OR2W1 (Homo sapiens),active
same,odorant receptor agonist call,OR2W1 [1],active
same,odorant receptor agonist call,OR2W1 [2],inactive
CC(=O)c1cnccn1,odorant receptor agonist call,OR2W1 (Homo sapiens),active
same,odorant receptor agonist call,OR2W1 [1],active
same,odorant receptor agonist call,OR2W1 [2],inactive
CCC=CCCC=CCO,odorant receptor agonist call,OR2W1 (Homo sapiens),active
same,odorant receptor agonist call,OR2W1 [1],active
same,odorant receptor agonist call,OR2W1 [2],active
CSCc1ccccc1,odorant receptor agonist call,OR2W1 (Homo sapiens),active
same,odorant receptor agonist call,OR2W1 [1],active
same,odorant receptor agonist call,OR2W1 [2],active
